The test system of data set [1] is J774 macrophages. The data set can be described thus: release of lactate dehydrogenase. The format is cell-based, mouse. As to conditions: 24 h incubation, telavancin 90 mg/L, vancomycin 50 mg/L, oritavancin 25 mg/L (human Cmax), controls 5.0 ± 0.2%, n = 3. In a few lines: (§1)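 LDH release into the culture medium was measured after exposure to the test compound to assess pericellular membrane integrity. J774 macrophages were grown in RPMI 1640 and rat embryo fibroblasts in Dulbecco's modified Eagle's medium, both with 10% fetal calf serum.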

Data set [2] has as its system rat embryo fibroblasts. As to the kind of experiment: release of lactate dehydrogenase. The format is cell-based. The following applies: 72 h incubation, telavancin 90 mg/L, vancomycin 50 mg/L, oritavancin 25 mg/L (human Cmax), controls 13.4 ± 3.7%, n = 3. The essentials: as §1
The next data set concerns J774 mouse macrophages. As to the kind of experiment: total phospholipid and cholesterol content, macrophages. The format is cell-based. The following applies: 24 h, telavancin 90 mg/L, vancomycin 50 mg/L, oritavancin 25 mg/L, n = 6–8; for total cholesterol content: control 72 ± 3 nmol/mg of protein; for total phospholipid content: control 204 ± 10 nmol/mg of protein.
The subject of data set [3] is rat embryo fibroblasts. As to the kind of experiment: total phospholipid and cholesterol content, fibroblasts. It is filed as cell-based. As to conditions: 72 h, telavancin 90 mg/L, vancomycin 50 mg/L, oritavancin 25 mg/L, n = 6–8; for total cholesterol content: control 130 ± 16 nmol/mg of protein; for total phospholipid content: control 295 ± 8 nmol/mg of protein.
The subject of data set [4] is J774 macrophages. The following applies: cited from earlier work; for accumulation level in macrophages: recorded previously in the same conditions (macrophages, 24 h).
The conditions of data set [5]: cited from earlier work.
Data set [6] has as its system J774 macrophages. The data set can be described thus: cellular uptake, accumulation and efflux. It is filed as in vitro ADME, mouse.
In data set [7] the test system is rat embryo fibroblasts. As to the kind of experiment: cellular uptake. As to conditions: stated for both cell types. The format is in vitro ADME.
Data set [8] deals with J774 macrophages. As to the kind of experiment: subcellular distribution by cell fractionation and isopycnic centrifugation. The following applies: 24 h, 90 mg/L. The format is in vitro ADME, mouse. The essentials:
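J774 macrophages were exposed 24 h at 37°C to 90 mg/L labelled test compound in 10% serum medium. They were then scraped into 0.25 M sucrose/1 mM EGTA/3 mM imidazole pH 7.4 and homogenised. Low-speed spin gave unbroken cells/nuclei; high-speed spin split granules/membranes from supernatant. The granule fraction was run on an isopycnic sucrose gradient, with densities standardised 1.08–1.21. Radioactivity, protein and marker enzymes were measured, expressed as % recovered per fraction.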

Data set [9] concerns J774 macrophages. The data set can be described thus: electron microscopy with morphometric analysis of lysosomal changes, macrophages. It is filed as cell-based, mouse. As to conditions: 24 h.
The test system of data set [10] is rat embryo fibroblasts. The data set can be described thus: electron microscopy with morphometric analysis of lysosomal changes, fibroblasts. As to conditions: 72 h. The format is cell-based.

The source of these data is publication PMC2386079 (Journal of Antimicrobial Chemotherapy, 2008).

Where two headings read alike, the source gives them in different places.

On to `CN[C@H](CC(C)C)C(=O)N[C@H]1C(=O)N[C@@H](CC(N)=O)C(=O)N[C@H]2C(=O)N[C@H]3C(=O)N[C@H](C(=O)N[C@H](C(=O)O)c4cc(O)cc(O)c4-c4cc3ccc4O)[C@H](O)c3ccc(c(Cl)c3)Oc3cc2cc(c3O[C@@H]2O[C@H](CO)[C@@H](O)[C@H](O)[C@H]2O[C@H]2C[C@](C)(N)[C@H](O)[C@H](C)O2)Oc2ccc(cc2Cl)[C@H]1O` [vancomycin, Vancomycin], for which the “release of lactate dehydrogenase” value with J774 macrophages [1] came out at 5.0 ± 1.5%; in the data set on rat embryo fibroblasts [2] it was 17.1 ± 1.3%. In addition, the total cholesterol content result in the data set with J774 mouse macrophages and with rat embryo fibroblasts [3] was “slight but not significant increase” each time. Also, the total phospholipid content result in the data set on J774 mouse macrophages and with rat embryo fibroblasts [3] was “Neither telavancin nor vancomycin caused detectable increase” each time. The “accumulation level in macrophages” value in the data set on J774 macrophages [4] is reported as roughly 8 fold. In addition, in data set [5], the “human Cmax” value was 50 µg/mL.
As for Oritavancin, the “release of lactate dehydrogenase” value in the data set with J774 macrophages [1] turned out to be 15.5 ± 1.5%; in the data set with rat embryo fibroblasts [2], 18.2 ± 3.0%. Besides, the total cholesterol content entry in the data set with J774 mouse macrophages is reported as “marked, statistically significant increase”; with rat embryo fibroblasts [3], “marked, statistically significant increase”. Besides, the total phospholipid content entry in the data set on J774 mouse macrophages and in the data set with rat embryo fibroblasts [3] was “significant increases” in each case. Also, the “initial uptake clearance rate” value with J774 macrophages [4] (J774 macrophages) is on record as ~150 µL/mg of protein/h. For the same compound, the “accumulation level in macrophages” value in the data set with J774 macrophages [4] is roughly 370 fold. For the same compound, the “human Cmax” value in data set [5] was 25 µg/mL.
Regarding Telavancin, the “release of lactate dehydrogenase” value is reported as 4.9 ± 1.0% in the data set on J774 macrophages [1] and 16.9 ± 2.5% with rat embryo fibroblasts [2]. In addition, the “accumulation level in macrophages” value in the data set on J774 macrophages [6] (24 h) is on record as roughly 45 fold. Further, the “apparent rate of efflux relative to influx (fold lower)” value in the data set on J774 macrophages [6] (initial uptake 12 h at 90 mg/L, then drug-free medium for 24 h) was roughly 5.7 fold. Also, the “uptake rate without serum relative to with serum (fold faster)” value in the data set on J774 macrophages [6] (medium not supplemented with calf serum, 5 h, 10–90 mg/L, data not shown) is given as ~ 1.7 fold. The “clearance rate (abstract)” value in the data set with J774 macrophages [6] (stated for both cell types) and in the data set on rat embryo fibroblasts [7] was ~10 mL/g of protein/h in each case. In addition, the “cell-associated drug recovered in supernatant fraction” value with J774 macrophages [8] (N-acetyl-β-glucosaminidase 6%) is recorded as 10%. In the data set on J774 macrophages [8] (N-acetyl-β-glucosaminidase 27%), the “cell-associated drug recovered in unbroken cells/nuclei fraction” value turned out to be 35%. The “cell-associated drug recovered in granules/membranes fraction” value in the data set on J774 macrophages [8] (N-acetyl-β-glucosaminidase 67%) was 55%. Also, the “ultrastructural alterations (electron microscopy)” value is “enlargement of lysosomes that were filled with a pleiotropic material” in the data set with J774 macrophages [9] (J774 macrophages, 90 mg/L) and “enlargement of lysosomes that were filled with a pleiotropic material” in the data set on rat embryo fibroblasts [10] (90 mg/L). The “morphometric changes compared with vancomycin” value in the data set on J774 macrophages [9] (macrophages, 25 mg/L telavancin vs 50 mg/L vancomycin) is given as “changes similar to those seen with 50 mg/L vancomycin”; in the data set with rat embryo fibroblasts [10] (90 mg/L telavancin vs 50 mg/L vancomycin) it was “changes similar to those seen with 50 mg/L vancomycin”. Also, the “morphometric alterations compared with oritavancin” value is “considerably milder than in cells incubated with 20 mg/L oritavancin” with J774 macrophages [9] (macrophages, 90 mg/L telavancin vs 20 mg/L oritavancin) and “considerably milder than in cells incubated with 20 mg/L oritavancin” with rat embryo fibroblasts [10] (90 mg/L telavancin vs 20 mg/L oritavancin). For the same compound, the total cholesterol content entry in the data set with J774 mouse macrophages and in the data set with rat embryo fibroblasts [3] was “slight but not significant increase” throughout. The total phospholipid content entry with J774 mouse macrophages and in the data set on rat embryo fibroblasts [3] was “Neither telavancin nor vancomycin caused detectable increase” in each case. Also, the “human Cmax” value in [5] is 90 µg/mL. Further, the half-life in [5] (serum, once-daily administration) is given as 7.5 h. The “cellular concentration in human alveolar macrophages” value in data set [5] (within 8–24 h after systemic administration of therapeutic doses) was ~ 50 mg/L.

As a reminder, the half-life is the time needed for the level to fall by half in the phase considered.
